Compounds with a hit are over-represented: about 1.1% of the library has one in this group of screens.
KLK5 inh: human KLK5 protease inhibitors, primary screen, biochemical, 1536-well; Kallikrein-5 (Homo sapiens), Q9Y337; recombinant hK5, fluorogenic AMC substrate cleavage; inhibition, % at 5 µM; actives 0.59% (n = 210,000); AID 873, 2007;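 active = inhibition of 40% or more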;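 also: 0% = enzyme controls without compound and 100% = no-enzyme blanks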
FXIIa inh: human FXIIa protease inhibitors, primary screen, biochemical, 1536-well; purified FXIIa, Boc-QGR-AMC fluorogenic substrate, 2 h; Coagulation factor XII (Homo sapiens), P00748; actives 0.3% (n = 220,000); inhibition, % at 5 µM; AID 800, 2007; in the data active = inhibition above about 40%;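 also: 0% = enzyme with no compound and 100% = blank without enzyme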
FXIa inh: human FXIa protease inhibitors, primary screen, biochemical, 1536-well | inhibition, % at 5 µM | AID 798, 2007 | purified FXIa, Boc-Glu-Ala-Arg-AMC fluorogenic substrate | actives 0.14% (n = 220,000);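 active = inhibition of at least 40%; inactive = inhibition below 40%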;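 also: fluorescence of freed AMC excited at 355 nm; 0% = enzyme without compound and 100% = no enzyme blank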
Furin inhibitor: human furin inhibitors, primary screen, biochemical, fluorescence intensity; AID 463115, 2010; inhibition, % at 20 µM or 30 µM; actives 0.061% (n = 220,000); P09958; purified furin, fluorogenic substrate cleavage; in the data active = inhibition above about 25%
Target sequence (P09958 108-714 limits assumed): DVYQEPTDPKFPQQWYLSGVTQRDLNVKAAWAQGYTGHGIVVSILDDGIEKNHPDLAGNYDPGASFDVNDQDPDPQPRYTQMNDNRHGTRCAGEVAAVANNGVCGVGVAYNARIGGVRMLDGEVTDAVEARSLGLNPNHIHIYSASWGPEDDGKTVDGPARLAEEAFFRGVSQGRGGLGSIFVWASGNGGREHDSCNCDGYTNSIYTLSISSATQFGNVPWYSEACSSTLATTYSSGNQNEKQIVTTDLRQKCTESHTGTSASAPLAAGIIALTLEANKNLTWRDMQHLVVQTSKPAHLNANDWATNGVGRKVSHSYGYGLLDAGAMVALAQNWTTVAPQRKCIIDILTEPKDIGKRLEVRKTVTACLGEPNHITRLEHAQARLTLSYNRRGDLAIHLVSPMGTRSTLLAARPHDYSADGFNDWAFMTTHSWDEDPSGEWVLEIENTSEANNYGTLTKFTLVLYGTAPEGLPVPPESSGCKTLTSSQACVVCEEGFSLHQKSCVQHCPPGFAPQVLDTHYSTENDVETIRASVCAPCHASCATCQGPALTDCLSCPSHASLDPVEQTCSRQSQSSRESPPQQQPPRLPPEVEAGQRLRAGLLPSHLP
Thrombin inh: human alpha-thrombin inhibitors, primary screen, counter-screen for coagulation protease inhibitor project, biochemical, 1536-well, fluorogenic AMC substrate | Prothrombin (Homo sapiens), P00734 | Boc-VPR-AMC fluorogenic substrate cleavage | inhibition, % at 5 µM | actives 0.26% (n = 220,000) | AID 1046, 2008;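 active = inhibition at or above 40%; inactive = inhibition below 40%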;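 also: 0% = enzyme with no compound and 100% = wells without enzyme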
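System: Human alpha-thrombin protein | Medium: pH 7.5 Tris (50 mM) with NaCl 150 mM, Tween 20 0.05% | Times: Enzyme reaction carried out at room temperature | Detection: AMC fluorescence, 355/460 nm | Evaluation: Percent inhibition scaled between no-compound controls and no-enzyme blanks | Benchmarks: Enzyme without compound as high, wells lacking enzyme as low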
An asterisk follows results filed as active; . = no result given.

SMILES	KLK5 inh	FXIIa inh	FXIa inh	Furin inhibitor	Thrombin inh
Cc1ccc(-c2c(C)sc(NC(=O)C3C4CCC(O4)C3C(=O)O)c2C(=O)OC(C)C)cc1 (stereo unspecified)	107*	-3	-7	-15	3
CN1CCN(C(CC(=O)Nc2cccc(O)c2)C(=O)O)CC1 (stereo unspecified)	.	9	4	-25	3
CCn1nc(C)c(CNC(=O)c2cc(COc3ccc(F)cc3Cl)on2)c1C	28	43*	23	-1	29
CN1C(=O)/C(=N/OC(=O)c2ccccc2)c2ccccc21	-8	53*	47*	-22	46*
COc1ccc(C2C(C(=O)O)c3ccccc3C(=O)N2C)cc1Br (stereo unspecified)	3	58*	34	-33	1
O=C(O)c1c(-c2ccc(Cl)cc2)cn2ccccc12	-8	5	1	-17	-4
O=C(Nc1ccccc1)N(CCN1CCOCC1)Cc1ccccc1F	-10	2	-11	30*	-8
Cc1ccccc1C(=O)Nc1ccc(C(=O)N/N=C/c2ccc(O)c(Br)c2)cc1	4	5	0	-2	-7
COc1cccc(NC(C(=O)Nc2cccc(C(C)=O)c2)c2ccccc2)c1 (stereo unspecified)	9	54*	-5	-11	3
CCOc1ccc(C2CC(=O)N(Nc3ccc([N+](=O)[O-])cc3[N+](=O)[O-])C2=O)cc1 (stereo unspecified)	21	18	15	2	45*
COc1cc(C(=O)N2CCC(O)(c3ccccc3)CC2)cc(OC)c1OC	51*	-6	2	-19	12
O=C(N/N=C\c1cccc([N+](=O)[O-])c1O)C1COc2ccccc2O1 (stereo unspecified)	55*	0	5	-10	16
NC(=O)COC(=O)c1ccccc1SCC(=O)NC1CCCCCC1	-2	5	1	-24	-3
O=C(NCc1ccco1)c1ccc(C(=O)NCc2ccco2)s1	8	20	6	-18	3
Cc1ccc(NCC(=O)Nc2c(C)n(C)n(-c3ccccc3)c2=O)cc1S(=O)(=O)N(C)C	-1	12	0	-13	-9
CCC(=O)n1nc(-c2cccnc2)nc1NCc1ccc(F)cc1	4	12	3	-11	.
CCCCCCCCNC1=CC(=O)CC(C)(C)C1	50*	30	23	4	7
CCCCc1n[nH]c2c1C(=O)CC(C)(C)C2	4	6	2	-16	-2
COc1ccccc1NC(=O)CSc1nnc(C2CCCCC2)n1-c1ccccc1	3	8	2	-21	0
CC1(C)CC(=O)c2c(Cc3ccccc3)n[nH]c2C1	50*	19	-1	-6	14
Cc1ccc(Cl)cc1N1CCN(C(=O)CN2C(=O)c3cccc4cccc2c34)CC1	62*	7	4	-8	24
Cc1cc2cc(CN(Cc3ccc4c(c3)OCO4)C(=O)c3ccco3)c(=O)[nH]c2cc1C	54*	9	2	-13	15
COc1cccc(C(=O)SC2=NCCS2)c1	60*	22	21	-18	14
COc1ccc(/C(O)=C2/C(=O)C(=O)N(c3ccccn3)C2c2ccc(OC)c(OC)c2)cc1 (stereo unspecified)	4	13	4	-9	1
CCOC(=O)C1(C)NC(c2ccco2)C2C(=O)N(C)C(=O)C21 (stereo unspecified)	2	6	1	-25	-9
SMILES	KLK5 inh	FXIIa inh	FXIa inh	Furin inhibitor	Thrombin inh
CSc1ccc(N=Nc2c(C)[nH]n(C)c2=O)cc1	3	13	4	26*	4
CCN1CCN(C(=O)CSc2cc(=O)n(CC)c3ccccc23)CC1	5	6	-3	-13	1
O=C(CC1CC2CCC1C2)Nc1nc(-c2ccccn2)cs1 (stereo unspecified)	87*	21	28	2	19
O/N=C(/CCc1ccccc1)c1ccc2c(c1)OCCO2	9	11	8	-7	5
CC1(C)C2CC=C(/C=N/n3cnnc3)C1C2 (stereo unspecified)	3	49*	17	-10	2
c1ccc(-n2nnnc2Cc2nnnn2-c2ccccc2)cc1	73*	30	25	-10	2
Cc1cccc(Nc2sc(C(=O)c3cc4cc(Cl)ccc4o3)c(N)c2C#N)c1	2	7	2	-14	-3
CC(=O)OCC1(C)CN(c2ccccc2)N(C(C)=O)C1=O (stereo unspecified)	12	11	0	-18	-3
O=C(COc1ccccc1)Nc1ccc(CN2CCCCC2)cc1	1	8	-1	-30	6
CCN(c1ccccc1)S(=O)(=O)c1ccc(C(=O)Nc2nnc(COC)o2)cc1	13	55*	11	-11	23
CC1(c2ccc([N+](=O)[O-])c(CS(=O)(=O)c3ccccc3)c2)OCCO1	-4	-5	1	-25	0
O=C(O)CC(Cc1ccc(Br)cc1)C(=O)O (stereo unspecified)	0	61*	-13	-17	-3
CCOC(=O)c1cc(C)sc1/N=C/C1=C(O)CCCC1=O	-4	-1	-10	36*	-8
COCC(=O)n1nc(-c2ccc(Cl)cc2)nc1NCc1ccc(F)cc1	-9	12	1	-12	51*
Cc1ccc(C)c(N2C(=O)CN=C2Nc2ccccc2Cl)c1	3	5	5	25*	-3
Cn1c(SCC(=O)c2ccc3c(c2)NC(=O)CO3)nc2ccccc21	38	22	25	-4	53*
O=[N+]([O-])c1ccc(C2Nc3cccc4cccc(c34)N2)cc1	63*	9	15	-15	12
O=C(O)CNC(=O)CC12CC3CC(CC(C3)C1)C2	1	17	-8	-14	1
Cc1ccccc1N1CCN(Cc2c[nH]c3ccccc23)CC1	4	48*	20	-17	1
Cc1ccc(NC(=O)C2CCN(S(C)(=O)=O)CC2)cc1	49*	26	13	-30	9
CCOc1ccccc1NC(=O)C1CCCN(S(=O)(=O)c2cccc3nsnc23)C1 (stereo unspecified)	121*	23	11	-12	11
COc1ccc(NC(=O)c2cccc(S(=O)(=O)Nc3ccc(Br)cc3)c2)cn1	40*	16	22	4	28
CCOC(=O)c1cn(CC(=O)Nc2ccccc2C(=O)OCC)nn1	10	12	-15	-9	3
Cn1cnnc1SCC(=O)Nc1ccccc1Oc1ccccc1	-2	5	0	-19	-2
CCCCc1c(O)nc(SCC(=O)c2ccccc2)n(-c2ccccc2)c1=O	-2	2	-1	0	2
O=C(CCC1CCCN(Cc2cccc(Cl)c2)C1)NCc1ccccc1F (stereo unspecified)	-7	0	-6	-12	-6
